How the values were obtained:
Cytochrome P450 2C9 = Cytochrome P450 2C9 (Homo sapiens, UniProt P11712); assay: Inhibition of CYP2C9; format: ADME
[1] = target: T1, C-C chemokine receptor type 2 (Homo sapiens, UniProt P41597); assay: Antagonist activity at human CCR2 expressed in CHO cells assessed as inhibition of MCP1-induced [35S]-GTPgammaS binding after 3 hrs; format: functional, cell-based
Target sequence in this assay (P41597 whole entry): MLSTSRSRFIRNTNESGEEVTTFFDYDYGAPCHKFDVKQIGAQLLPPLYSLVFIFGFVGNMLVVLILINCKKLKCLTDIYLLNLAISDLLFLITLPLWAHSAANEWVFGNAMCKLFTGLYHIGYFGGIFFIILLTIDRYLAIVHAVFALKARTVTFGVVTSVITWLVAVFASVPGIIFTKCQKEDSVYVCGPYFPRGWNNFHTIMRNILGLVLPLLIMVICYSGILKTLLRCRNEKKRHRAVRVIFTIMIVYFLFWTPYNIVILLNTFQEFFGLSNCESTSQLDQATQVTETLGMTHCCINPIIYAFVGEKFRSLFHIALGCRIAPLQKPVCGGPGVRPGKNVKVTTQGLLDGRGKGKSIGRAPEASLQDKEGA

Cytochrome P450 2D6 = Cytochrome P450 2D6 (Homo sapiens, UniProt P10635); assay: Inhibition of CYP2D6; format: ADME
Chain of Cytochrome P450 2D6 (P10635 whole entry): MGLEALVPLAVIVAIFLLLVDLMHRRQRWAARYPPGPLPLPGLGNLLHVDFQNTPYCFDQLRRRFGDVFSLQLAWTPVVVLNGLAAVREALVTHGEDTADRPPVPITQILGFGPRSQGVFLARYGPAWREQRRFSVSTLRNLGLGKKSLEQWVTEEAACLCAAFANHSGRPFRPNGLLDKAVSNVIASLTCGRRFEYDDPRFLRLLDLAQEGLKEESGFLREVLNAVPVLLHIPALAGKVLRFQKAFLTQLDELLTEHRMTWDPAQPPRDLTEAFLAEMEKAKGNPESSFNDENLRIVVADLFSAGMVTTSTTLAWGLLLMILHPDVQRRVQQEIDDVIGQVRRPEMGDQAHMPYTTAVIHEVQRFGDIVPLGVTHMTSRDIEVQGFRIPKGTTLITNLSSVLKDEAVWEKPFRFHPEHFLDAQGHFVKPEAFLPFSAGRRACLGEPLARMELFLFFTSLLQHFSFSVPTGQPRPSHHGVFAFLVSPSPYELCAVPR

[2] = Clearance in rat; format: ADME, organism-based; details: in vivo
[3] = target: Voltage-gated inwardly rectifying potassium channel KCNH2 (Homo sapiens, UniProt Q12809); assay: Binding affinity to human ERG by fluorescence-polarization binding assay
Chain of Voltage-gated inwardly rectifying potassium channel KCNH2 (Q12809 whole entry): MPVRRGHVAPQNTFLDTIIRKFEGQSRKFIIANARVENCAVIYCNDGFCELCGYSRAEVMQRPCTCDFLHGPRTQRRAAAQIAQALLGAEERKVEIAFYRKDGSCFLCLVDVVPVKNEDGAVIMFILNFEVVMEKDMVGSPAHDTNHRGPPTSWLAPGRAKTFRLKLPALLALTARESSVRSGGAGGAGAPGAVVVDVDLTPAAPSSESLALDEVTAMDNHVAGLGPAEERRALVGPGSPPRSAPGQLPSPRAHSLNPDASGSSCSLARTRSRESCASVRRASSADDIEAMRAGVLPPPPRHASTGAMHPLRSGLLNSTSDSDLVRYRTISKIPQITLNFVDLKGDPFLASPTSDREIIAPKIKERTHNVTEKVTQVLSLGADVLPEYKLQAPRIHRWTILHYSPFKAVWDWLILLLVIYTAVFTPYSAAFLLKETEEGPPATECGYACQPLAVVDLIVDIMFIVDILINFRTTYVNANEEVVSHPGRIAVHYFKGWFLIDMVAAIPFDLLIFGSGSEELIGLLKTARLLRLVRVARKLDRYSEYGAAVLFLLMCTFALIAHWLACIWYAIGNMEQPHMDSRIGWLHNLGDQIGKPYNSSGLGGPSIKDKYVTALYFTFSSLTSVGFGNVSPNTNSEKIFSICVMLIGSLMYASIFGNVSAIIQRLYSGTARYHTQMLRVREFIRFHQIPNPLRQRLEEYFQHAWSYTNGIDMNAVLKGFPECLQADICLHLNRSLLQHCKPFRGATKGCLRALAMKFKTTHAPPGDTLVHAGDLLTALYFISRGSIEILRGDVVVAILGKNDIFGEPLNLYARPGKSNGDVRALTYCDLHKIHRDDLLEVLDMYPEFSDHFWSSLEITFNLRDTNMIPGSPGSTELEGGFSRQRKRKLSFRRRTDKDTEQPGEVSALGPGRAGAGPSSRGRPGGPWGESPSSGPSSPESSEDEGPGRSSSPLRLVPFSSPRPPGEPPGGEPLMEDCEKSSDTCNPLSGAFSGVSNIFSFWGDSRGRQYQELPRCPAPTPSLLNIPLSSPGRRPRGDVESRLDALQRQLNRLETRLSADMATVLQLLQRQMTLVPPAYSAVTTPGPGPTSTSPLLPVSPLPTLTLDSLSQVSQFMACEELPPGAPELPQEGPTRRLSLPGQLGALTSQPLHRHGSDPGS

[4] = target: T2, C-C chemokine receptor type 5 (Homo sapiens, UniProt P51681); assay: Antagonist activity at CCR5; format: functional
[5] = Lipophilicity, log D of the compound; format: physicochemical; details: octanol/water
[6] = target: T1, C-C chemokine receptor type 2; assay: Antagonist activity at CCR2 in human THP1 cells assessed as inhibition of CCL2-induced chemotaxis at 1 uM in presence of 0.1% human serum; format: functional, cell-based; details: THP-1
Procedure, shortened: (§1)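 Boyden chamber (48-well) chemotaxis of THP-1 cells stimulated with CCL2. Foetal bovine serum or human serum was added to the assay buffer.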
Target sequence in this assay (P41597 whole entry, looked up): as the sequence (P41597 whole entry) above

[7] = Half life in iv dosed in rat; format: ADME, organism-based; details: in vivo
[8] = target: T3, C-C chemokine receptor type 4 (Homo sapiens, UniProt P51679); assay: Antagonist activity at CCR4; format: functional
T3 sequence (P51679 whole entry): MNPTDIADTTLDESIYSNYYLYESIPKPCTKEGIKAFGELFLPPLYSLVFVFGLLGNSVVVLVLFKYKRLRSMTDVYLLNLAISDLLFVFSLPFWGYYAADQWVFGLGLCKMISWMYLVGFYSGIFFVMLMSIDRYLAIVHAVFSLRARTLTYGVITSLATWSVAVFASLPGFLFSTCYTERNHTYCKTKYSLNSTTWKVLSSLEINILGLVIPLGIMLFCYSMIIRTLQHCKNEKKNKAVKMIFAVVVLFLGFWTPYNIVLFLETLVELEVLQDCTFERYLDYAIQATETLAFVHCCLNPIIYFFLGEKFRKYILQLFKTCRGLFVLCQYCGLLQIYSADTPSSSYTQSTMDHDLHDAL

Cytochrome P450 2C19 = Cytochrome P450 2C19 (Homo sapiens, UniProt P33261); assay: Inhibition of CYP2C19; format: ADME
Chain of Cytochrome P450 2C19 (P33261 whole entry): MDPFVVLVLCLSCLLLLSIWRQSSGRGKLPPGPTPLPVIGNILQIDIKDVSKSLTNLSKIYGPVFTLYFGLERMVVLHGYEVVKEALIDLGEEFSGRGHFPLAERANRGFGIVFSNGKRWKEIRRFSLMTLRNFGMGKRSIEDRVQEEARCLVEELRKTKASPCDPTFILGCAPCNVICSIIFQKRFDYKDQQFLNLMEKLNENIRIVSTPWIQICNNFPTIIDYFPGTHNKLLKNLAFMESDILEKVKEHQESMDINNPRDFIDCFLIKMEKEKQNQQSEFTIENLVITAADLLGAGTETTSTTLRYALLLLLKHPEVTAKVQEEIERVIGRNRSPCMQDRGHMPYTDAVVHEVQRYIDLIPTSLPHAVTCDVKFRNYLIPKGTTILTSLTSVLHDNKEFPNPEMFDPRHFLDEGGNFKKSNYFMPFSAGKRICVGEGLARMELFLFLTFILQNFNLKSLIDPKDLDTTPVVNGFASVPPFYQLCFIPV

Cytochrome P450 1A2 = target: T4, Cytochrome P450 1A2 (Homo sapiens, UniProt P05177); assay: Inhibition of CYP1A2; format: ADME
T4 sequence (P05177 whole entry): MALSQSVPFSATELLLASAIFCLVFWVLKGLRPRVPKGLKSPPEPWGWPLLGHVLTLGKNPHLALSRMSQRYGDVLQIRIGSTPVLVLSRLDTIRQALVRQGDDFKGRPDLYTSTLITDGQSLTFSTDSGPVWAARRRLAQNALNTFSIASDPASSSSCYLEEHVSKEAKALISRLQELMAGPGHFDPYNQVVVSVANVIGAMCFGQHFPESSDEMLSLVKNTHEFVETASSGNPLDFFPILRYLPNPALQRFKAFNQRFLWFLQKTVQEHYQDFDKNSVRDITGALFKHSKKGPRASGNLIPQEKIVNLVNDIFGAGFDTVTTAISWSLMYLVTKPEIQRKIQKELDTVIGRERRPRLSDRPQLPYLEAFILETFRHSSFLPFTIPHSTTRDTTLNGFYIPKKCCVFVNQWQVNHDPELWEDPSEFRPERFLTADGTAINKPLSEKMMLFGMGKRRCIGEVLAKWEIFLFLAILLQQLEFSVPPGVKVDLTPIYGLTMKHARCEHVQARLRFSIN

[9] = target: T1, C-C chemokine receptor type 2; assay: Inhibition of CCR2-mediated chemotaxis in human THP1 cells assessed as half life of reversibility at 10 uM after assay buffer exchange; format: cell-based; details: THP-1
Procedure, shortened: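 THP-1 cells were preincubated with compound at 10 µM for 30 min. The assay buffer was then exchanged and CCL2-driven chemotaxis was stimulated periodically to generate a reversibility curve. The half-life of reversibility was taken from this curve.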
Target sequence in this assay (P41597 whole entry, looked up): as the sequence (P41597 whole entry) above

Cytochrome P450 3A4 = Cytochrome P450 3A4 (Homo sapiens, UniProt P08684); assay: Inhibition of CYP3A4; format: ADME
Chain of Cytochrome P450 3A4 (P08684 whole entry): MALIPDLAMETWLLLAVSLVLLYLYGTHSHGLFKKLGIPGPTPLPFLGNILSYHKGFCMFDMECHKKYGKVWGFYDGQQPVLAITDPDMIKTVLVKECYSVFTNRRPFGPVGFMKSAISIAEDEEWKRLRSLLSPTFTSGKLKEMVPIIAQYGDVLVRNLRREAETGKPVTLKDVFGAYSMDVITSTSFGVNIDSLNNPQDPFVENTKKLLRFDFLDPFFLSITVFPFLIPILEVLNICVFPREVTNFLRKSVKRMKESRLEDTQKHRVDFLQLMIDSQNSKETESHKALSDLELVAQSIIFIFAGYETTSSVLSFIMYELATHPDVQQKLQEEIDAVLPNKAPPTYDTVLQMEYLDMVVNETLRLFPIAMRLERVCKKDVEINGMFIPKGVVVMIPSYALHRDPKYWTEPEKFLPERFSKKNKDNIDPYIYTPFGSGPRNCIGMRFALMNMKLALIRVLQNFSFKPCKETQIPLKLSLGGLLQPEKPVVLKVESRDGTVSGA

[10] = Half life in po dosed in rat; format: ADME, organism-based; details: in vivo
Rattus norvegicus = organism: Rattus norvegicus; assay: Volume of distribution in rat; format: ADME, organism-based; details: in vivo
[11] = target: T1, C-C chemokine receptor type 2; assay: Antagonist activity at CCR2 in human THP1 cells assessed as inhibition of CCL2-induced chemotaxis at 1 uM in presence of 1% human serum; format: functional, cell-based; details: THP-1; procedure, shortened: as §1
Target sequence in this assay (P41597 whole entry, looked up): as the sequence (P41597 whole entry) above

[12] = Oral bioavailability in rat; format: ADME, organism-based; details: in vivo
Albumin [13] = target: T5, Albumin (Homo sapiens, UniProt P02768); assay: Binding affinity to immobilised human serum albumin by ultrafiltration and biacore method; format: ADME; details: isolated protein
T5 sequence (P02768 whole entry): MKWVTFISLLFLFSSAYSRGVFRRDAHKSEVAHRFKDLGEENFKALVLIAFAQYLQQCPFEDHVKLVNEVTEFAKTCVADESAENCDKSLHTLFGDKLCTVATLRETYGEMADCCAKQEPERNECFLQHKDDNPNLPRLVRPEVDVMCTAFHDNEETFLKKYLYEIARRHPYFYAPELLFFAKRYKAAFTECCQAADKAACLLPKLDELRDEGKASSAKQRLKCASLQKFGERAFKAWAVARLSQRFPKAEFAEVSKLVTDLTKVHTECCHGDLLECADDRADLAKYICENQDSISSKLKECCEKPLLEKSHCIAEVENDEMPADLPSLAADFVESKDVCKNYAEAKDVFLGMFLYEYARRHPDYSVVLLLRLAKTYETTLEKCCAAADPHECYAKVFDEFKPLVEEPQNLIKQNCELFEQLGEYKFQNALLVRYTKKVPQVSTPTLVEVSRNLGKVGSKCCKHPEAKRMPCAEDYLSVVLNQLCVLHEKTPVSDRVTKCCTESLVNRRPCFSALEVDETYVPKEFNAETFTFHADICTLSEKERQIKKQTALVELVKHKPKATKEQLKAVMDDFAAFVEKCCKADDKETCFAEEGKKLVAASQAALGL

Albumin [14] = target: T5, Albumin; assay: Binding affinity to immobilised human serum albumin by chromatographic analysis; format: ADME; details: isolated protein
[15] = target: C-C chemokine receptor type 1 (Homo sapiens) (UniProt P32246); assay: Antagonist activity at CCR1
Chain of C-C chemokine receptor type 1 (Homo sapiens) (P32246 whole entry, looked up): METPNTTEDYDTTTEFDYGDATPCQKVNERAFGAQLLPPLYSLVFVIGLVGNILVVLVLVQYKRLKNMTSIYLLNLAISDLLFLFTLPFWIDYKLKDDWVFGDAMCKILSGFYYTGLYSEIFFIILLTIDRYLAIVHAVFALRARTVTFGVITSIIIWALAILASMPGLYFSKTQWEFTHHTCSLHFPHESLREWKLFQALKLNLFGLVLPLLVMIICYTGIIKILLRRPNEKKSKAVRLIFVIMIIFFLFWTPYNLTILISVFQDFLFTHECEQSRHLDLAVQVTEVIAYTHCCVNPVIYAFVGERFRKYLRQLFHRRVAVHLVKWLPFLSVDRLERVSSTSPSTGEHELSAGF

[16] = target: T1, C-C chemokine receptor type 2; assay: Antagonist activity at CCR2 in human THP1 cells assessed as inhibition of CCL2-induced chemotaxis at 10 uM in presence of 1% human serum; format: functional, cell-based; details: THP-1; procedure, shortened: as §1
Target sequence in this assay (P41597 whole entry, looked up): as the sequence (P41597 whole entry) above

[17] = target: C-C chemokine receptor type 1 (Homo sapiens) (UniProt P32246); assay: Antagonist activity at human CCR1
[18] = target: T2, C-C chemokine receptor type 5; assay: Antagonist activity at CCR5 at 10 uM; format: functional; set-up: scale not given: the % may be the effect or the level left

Chain of Cytochrome P450 2C9 (P11712 whole entry): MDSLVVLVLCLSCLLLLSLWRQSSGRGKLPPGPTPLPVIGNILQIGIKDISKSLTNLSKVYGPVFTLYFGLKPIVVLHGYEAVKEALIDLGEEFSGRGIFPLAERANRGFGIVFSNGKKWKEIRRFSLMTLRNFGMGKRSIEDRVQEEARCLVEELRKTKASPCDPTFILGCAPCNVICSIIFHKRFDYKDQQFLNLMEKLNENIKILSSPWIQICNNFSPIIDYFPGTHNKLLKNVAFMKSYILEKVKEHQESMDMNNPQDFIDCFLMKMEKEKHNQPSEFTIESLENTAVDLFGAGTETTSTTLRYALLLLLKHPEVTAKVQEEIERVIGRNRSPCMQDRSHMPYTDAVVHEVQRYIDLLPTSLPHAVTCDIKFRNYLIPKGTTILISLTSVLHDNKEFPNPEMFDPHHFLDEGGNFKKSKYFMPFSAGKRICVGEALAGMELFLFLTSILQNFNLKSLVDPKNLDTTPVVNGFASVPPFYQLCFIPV

O=C(O)c1ccccc1Oc1ncc(Cl)cc1NS(=O)(=O)c1ccc(Cl)c(Cl)c1 gave an IC50 (Cytochrome P450 2C9) of 21400 nM, a Ki [1] of 1.26 nM and an IC50 (Cytochrome P450 2D6) of 100000 nM. For the same compound, the clearance [2] was 0.71 mL/min/kg, the IC50 [3] was over 31600 nM and the IC50 [4] was 251 nM. For the same compound, the logD [5] was 0.8, the inhibition [6] was 67% and the half-life [7] was 4.5 h. It also gave a Ki [8] of 794 nM, an IC50 (Cytochrome P450 2C19) of 39800 nM and an IC50 (Cytochrome P450 1A2) of 39800 nM. For the same compound, the T1/2 [9] was 4.67 h, the IC50 (Cytochrome P450 3A4) was 100000 nM and the half-life [10] was 4.5 h. It also gave a Vd (Rattus norvegicus) of 0.12 L/kg, an inhibition [11] of 37% and a bioavailability [12] of 97%.

O=S(=O)(Nc1cc(Cl)cnc1Oc1cccnn1)c1ccc(Cl)c(Cl)c1 gave a Ki [1] of 200 nM.

Work on O=C(O)c1ccccc1Oc1ccc(Cl)cc1NS(=O)(=O)c1ccc(Cl)c(Cl)c1 yielded an IC50 (Cytochrome P450 2C9) of 4170 nM, an IC50 (Cytochrome P450 2D6) of 53700 nM and a clearance [2] of 0.6 mL/min/kg. For the same compound, the IC50 [4] was 631 nM, the half-life [7] was 6.5 h and the Ki [8] was 398 nM. It also gave an IC50 (Cytochrome P450 2C19) of 11000 nM, an IC50 (Cytochrome P450 1A2) of 39800 nM and an IC50 (Cytochrome P450 3A4) of 10000 nM. The half-life [10] was 5.9 h, the Vd (Rattus norvegicus) was 0.2 L/kg and the bioavailability [12] was 70%.

O=C(O)c1ccc(Oc2ncc(Cl)cc2NS(=O)(=O)c2ccc(Cl)c(Cl)c2)cc1 gave a Ki [1] of 3.16 nM and a logD [5] of 0.4.

With O=S(=O)(Nc1cc(Cl)cnc1Oc1cccnc1)c1ccc(Cl)c(Cl)c1 the Ki [1] was 20 nM, the logD [5] was 2.32 and the inhibition [6] was 36%. For the same compound, the Activity (Albumin [13]) was over 99.5%, the inhibition [11] was 5.4% and the Activity (Albumin [14]) was over 98%.

O=C(O)c1ccccc1Oc1ccc(Cl)cc1NS(=O)(=O)c1ccc(Cl)s1 gave a Ki [1] of 5.01 nM.

With O=C(O)c1ccccc1Oc1cccc(F)c1NS(=O)(=O)c1ccc(Cl)cc1 the Ki [1] was over 3160 nM and the Ki [15] was over 3160 nM.

In the case of O=C(O)c1ccccc1Oc1ccc(Cl)cc1NS(=O)(=O)c1ccc(Cl)cc1, the Ki [1] is reported as 20 nM, the inhibition [16] is reported as 65% and the Ki [17] is reported as 158 nM.

With N#Cc1ccc(Oc2ncc(Cl)cc2NS(=O)(=O)c2ccc(Cl)c(Cl)c2)cn1 the Ki [1] was 15.8 nM and the logD [5] was 2.12.

In the case of Cc1ccc(NS(=O)(=O)c2ccc(Cl)cc2)c(Oc2ccccc2C(=O)O)c1, the Ki [1] is reported as 631 nM and the Ki [15] is reported as 631 nM.

Cc1ncccc1Oc1ncc(Cl)cc1NS(=O)(=O)c1ccc(Cl)c(Cl)c1 gave an IC50 (Cytochrome P450 2C9) of 1350 nM, an Activity [18] of 40% and a Ki [1] of 10 nM. For the same compound, the IC50 (Cytochrome P450 2D6) was over 100000 nM, the clearance [2] was 4.3 mL/min/kg and the IC50 [3] was over 31600 nM. For the same compound, the logD [5] was 2.7, the inhibition [6] was 72% and the half-life [7] was 0.8 h. It also gave a Ki [8] of 1260 nM, an IC50 (Cytochrome P450 2C19) of 22400 nM and an IC50 (Cytochrome P450 1A2) of over 100000 nM. For the same compound, the IC50 (Cytochrome P450 3A4) was 19500 nM, the half-life [10] was 2.3 h and the Vd (Rattus norvegicus) was 0.34 L/kg. It also gave an inhibition [11] of 50% and a bioavailability [12] of 75%.

Compound CS(=O)(=O)Nc1cc(Cl)ccc1Oc1ccccc1C(=O)O has a Ki [1] of 398 nM.

Compound O=C(O)c1ccccc1Oc1ncccc1NS(=O)(=O)c1ccc(Cl)c(Cl)c1 has a Ki [1] of 31.6 nM, an inhibition [6] of 60% and an inhibition [11] of 41%.

With O=S(=O)(Nc1cc(Cl)cnc1Oc1cncc(Cl)c1)c1ccc(Cl)c(Cl)c1 the IC50 (Cytochrome P450 2C9) was 1070 nM, the Ki [1] was 12.6 nM and the IC50 (Cytochrome P450 2D6) was over 100000 nM. The clearance [2] was 2.4 mL/min/kg, the logD [5] was 3.1 and the inhibition [6] was 55%. It also gave a half-life [7] of 1.2 h, an IC50 (Cytochrome P450 2C19) of 6610 nM and an IC50 (Cytochrome P450 1A2) of over 100000 nM. The IC50 (Cytochrome P450 3A4) was 437 nM, the Vd (Rattus norvegicus) was 0.2 L/kg and the inhibition [11] was 0%. It also gave a bioavailability [12] of 58%.

Work on O=C(O)c1cccc(Oc2ncc(Cl)cc2NS(=O)(=O)c2ccc(Cl)c(Cl)c2)c1 yielded a Ki [1] of 1.58 nM, a logD [5] of 0.44 and an inhibition [6] of 42%. For the same compound, the inhibition [11] was 33%.

For Cc1ncccc1Oc1ncc(C#N)cc1NS(=O)(=O)c1ccc(Cl)c(Cl)c1, the Ki [1] was 50.1 nM, the logD [5] was 1.5 and the inhibition [6] was 43%. For the same compound, the inhibition [11] was 12%.

For O=C(O)c1ccccc1Oc1c(Cl)cccc1NS(=O)(=O)c1ccc(Cl)cc1, the Ki [1] was 398 nM and the Ki [17] was 501 nM.
